# Test results: ChEMBL document CHEMBL1275484, “Rifampin and rifaximin resistance in clinical isolates of Clostridium difficile” (Antimicrob Agents Chemother, 2008)
# Experiments:
# Assay type in all cases: functional
# [1] = test system: Clostridioides difficile; assay: Antimicrobial activity against Clostridium difficile isolate 36 by agar dilution method
# Method in brief: (§1)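 MIC by CLSI reference agar dilution for anaerobes, with endpoints read per M11-A7 and C. difficile […] as control. Rifaximin was dissolved in methanol, diluted in 0.1 M phosphate buffer pH 7.4 plus 0.45% SDS, and tested at 0.0009–256 μg/ml. Rifampin was dissolved in methanol, diluted in water, and tested at 0.00001–256 μg/ml.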
# [2] = test system: Clostridioides difficile; assay: Antimicrobial activity against Clostridium difficile isolate 42 by agar dilution method
# Method in brief: (§2)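 CLSI reference agar dilution method for anaerobes, with endpoints read per guideline M11-A7. Rifaximin was dissolved in methanol, diluted in 0.1 M phosphate buffer (pH 7.4) with 0.45% SDS, and tested at 0.0009–256 μg/ml. Rifampin was dissolved in methanol, diluted in water, and tested at 0.00001–256 μg/ml. C. difficile ATCC […] served as control. Isolates were typed by HindIII REA.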
# [3] = test system: Clostridioides difficile; assay: Antimicrobial activity against Clostridium difficile isolate 44 by agar dilution method; method in brief: as §2
# [4] = test system: Clostridioides difficile; assay: Antimicrobial activity against Clostridium difficile isolate 45 by agar dilution method; method in brief: as §2
# [5] = test system: Clostridioides difficile; assay: Antimicrobial activity against Clostridium difficile isolate 47 by agar dilution method; method in brief: as §2
# [6] = test system: Clostridioides difficile; assay: Antimicrobial activity against Clostridium difficile isolate 51 by agar dilution method; method in brief: as §2
# [7] = test system: Clostridioides difficile; assay: Antimicrobial activity against Clostridium difficile isolate 54 by agar dilution method; method in brief: as §2
# [8] = test system: Clostridioides difficile; assay: Antimicrobial activity against Clostridium difficile isolate 55 by agar dilution method; method in brief: as §2
# [9] = test system: Clostridioides difficile; assay: Antimicrobial activity against Clostridium difficile isolate 57 by agar dilution method; method in brief: as §2
# [10] = test system: Clostridioides difficile; assay: Antimicrobial activity against Clostridium difficile isolate 61 by agar dilution method; method in brief: as §2
# [11] = test system: Clostridioides difficile; assay: Antimicrobial activity against Clostridium difficile isolate 62 by agar dilution method
# Method in brief: (§3)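 CLSI reference agar dilution for anaerobes, with endpoints read per guideline M11-A7. Rifaximin was dissolved in methanol, diluted in 0.1 M phosphate buffer pH 7.4 with 0.45% SDS, and tested at 0.0009–256 μg/ml. Rifampin was dissolved in methanol, diluted in water, and tested at 0.00001–256 μg/ml. Control strain: C. difficile ATCC […]. Isolates were typed by HindIII REA.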
# [12] = test system: Clostridioides difficile; assay: Antimicrobial activity against Clostridium difficile isolate 63 by agar dilution method; method in brief: as §3
# [13] = test system: Clostridioides difficile; assay: Antimicrobial activity against rifaximin-resistant Clostridium difficile isolate 68 expressing RpoB H502Y mutant by agar dilution method
# Method in brief: (§4)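 MICs were found by the CLSI reference agar dilution method for anaerobes, with endpoints read per M11-A7 and C. difficile […] as control. Rifaximin was dissolved in methanol, diluted in 0.1 M phosphate buffer pH 7.4 with 0.45% SDS, and tested at 0.0009–256 μg/ml. Rifampin was dissolved in methanol, diluted in water, and tested at 0.00001–256 μg/ml.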
# [14] = test system: Clostridioides difficile; assay: Antimicrobial activity against Clostridium difficile isolate 70 by agar dilution method; method in brief: as §3
# [15] = test system: Clostridioides difficile; assay: Antimicrobial activity against Clostridium difficile isolate 72 by agar dilution method; method in brief: as §3
# [16] = test system: Clostridioides difficile; assay: Antimicrobial activity against Clostridium difficile isolate 73 by agar dilution method; method in brief: as §3
# [17] = test system: Clostridioides difficile; assay: Antimicrobial activity against Clostridium difficile isolate 75 by agar dilution method; method in brief: as §3
# [18] = test system: Clostridioides difficile; assay: Antimicrobial activity against Clostridium difficile isolate 2 by Etest
# Method in brief: (§5)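 Rifampin MIC by Etest strip on brucella blood agar, run per the strip maker's instructions. Isolates were HindIII REA-typed clinical C. difficile.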
# [19] = test system: Clostridioides difficile; assay: Antimicrobial activity against rifaximin-resistant Clostridium difficile isolate 4 expressing RpoB S488T and R505K mutants by Etest
# Method in brief: (§6)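 Rifampin Etest on clinical C. difficile isolates typed by HindIII REA, run per the strip manufacturer's instructions on brucella blood agar, with the MIC read from the strip.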
# [20] = test system: Clostridioides difficile; assay: Antimicrobial activity against Clostridium difficile isolate 10 by Etest; method in brief: as §5
# [21] = test system: Clostridioides difficile; assay: Antimicrobial activity against Clostridium difficile isolate 14 by Etest; method in brief: as §5
# [22] = test system: Clostridioides difficile; assay: Antimicrobial activity against Clostridium difficile isolate 16 by Etest; method in brief: as §5
# [23] = test system: Clostridioides difficile; assay: Antimicrobial activity against Clostridium difficile isolate 19 by Etest; method in brief: as §5
# [24] = test system: Clostridioides difficile; assay: Antimicrobial activity against rifaximin-resistant Clostridium difficile isolate 21 expressing RpoB H502N and R505K mutants by Etest; method in brief: as §6
# [25] = test system: Clostridioides difficile; assay: Antimicrobial activity against Clostridium difficile isolate 23 by Etest; method in brief: as §5
# [26] = test system: Clostridioides difficile; assay: Antimicrobial activity against rifaximin-resistant Clostridium difficile isolate 24 expressing RpoB H502N and R505K mutants by Etest; method in brief: as §6
# [27] = test system: Clostridioides difficile; assay: Antimicrobial activity against Clostridium difficile isolate 27 by Etest; method in brief: as §5
# [28] = test system: Clostridioides difficile; assay: Antimicrobial activity against Clostridium difficile isolate 28 by Etest; method in brief: as §5
# [29] = test system: Clostridioides difficile; assay: Antimicrobial activity against Clostridium difficile isolate 30 by Etest; method in brief: as §5
# [30] = test system: Clostridioides difficile; assay: Antimicrobial activity against Clostridium difficile isolate 33 by Etest; method in brief: as §5
# [31] = test system: Clostridioides difficile; assay: Antimicrobial activity against Clostridium difficile isolate 39 by Etest
# Method in brief: (§7)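 Rifampin Etest strips were run on brucella blood agar following the manufacturer's instructions to give an MIC. Clinical isolates were typed by HindIII REA.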
# [32] = test system: Clostridioides difficile; assay: Antimicrobial activity against Clostridium difficile isolate 52 by Etest; method in brief: as §7
# [33] = test system: Clostridioides difficile; assay: Antimicrobial activity against Clostridium difficile isolate 53 by Etest; method in brief: as §7
# [34] = test system: Clostridioides difficile; assay: Antimicrobial activity against Clostridium difficile isolate 55 by Etest; method in brief: as §7
# [35] = test system: Clostridioides difficile; assay: Antimicrobial activity against Clostridium difficile isolate 59 by Etest; method in brief: as §7
# [36] = test system: Clostridioides difficile; assay: Antimicrobial activity against rifaximin-resistant Clostridium difficile isolate 64 expressing RpoB H502R mutant by Etest; method in brief: as §6
# [37] = test system: Clostridioides difficile; assay: Antimicrobial activity against rifaximin-resistant Clostridium difficile isolate 66 expressing RpoB D492N and R505K mutants by Etest; method in brief: as §6
# [38] = test system: Clostridioides difficile; assay: Antimicrobial activity against rifaximin-resistant Clostridium difficile isolate 67 expressing RpoB H502N and R505K mutants by Etest; method in brief: as §6
# [39] = test system: Clostridioides difficile; assay: Antimicrobial activity against rifaximin-resistant Clostridium difficile isolate 68 expressing RpoB H502Y mutant by Etest; method in brief: as §6
# [40] = test system: Clostridioides difficile; assay: Antimicrobial activity against Clostridium difficile isolate 71 by Etest
# Method in brief: (§8)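 Rifampin MIC by Etest on brucella blood agar, run per the strip manufacturer's instructions, against clinical isolates typed by HindIII REA.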
# [41] = test system: Clostridioides difficile; assay: Antimicrobial activity against Clostridium difficile isolate 72 by Etest; method in brief: as §8
# [42] = test system: Clostridioides difficile; assay: Antimicrobial activity against Clostridium difficile isolate 74 by Etest; method in brief: as §8
# [43] = test system: Clostridioides difficile; assay: Antimicrobial activity against Clostridium difficile isolate 75 by Etest; method in brief: as §8
# [44] = test system: Clostridioides difficile; assay: Antimicrobial activity against Clostridium difficile isolate 76 by Etest; method in brief: as §8
# [45] = test system: Clostridioides difficile; assay: Antimicrobial activity against Clostridium difficile isolate 7 by agar dilution method; method in brief: as §3
# [46] = test system: Clostridioides difficile; assay: Antimicrobial activity against Clostridium difficile isolate 14 by agar dilution method; method in brief: as §1
# [47] = test system: Clostridioides difficile; assay: Antimicrobial activity against rifaximin-resistant Clostridium difficile isolate 17 expressing RpoB H502N and I548M mutants by agar dilution method; method in brief: as §4
# [48] = test system: Clostridioides difficile; assay: Antimicrobial activity against Clostridium difficile isolate 28 by agar dilution method; method in brief: as §1
# [49] = test system: Clostridioides difficile; assay: Antimicrobial activity against Clostridium difficile isolate 30 by agar dilution method; method in brief: as §1
# [50] = test system: Clostridioides difficile; assay: Antimicrobial activity against Clostridium difficile isolate 32 by agar dilution method; method in brief: as §1
compound,measurement,setting,value
CO[C@H]1/C=C/O[C@@]2(C)Oc3c(C)c(O)c4c(O)c(c(/C=N/N5CCN(C)CC5)c(O)c4c3C2=O)NC(=O)/C(C)=C\C=C\[C@H](C)[C@H](O)[C@@H](C)[C@@H](O)[C@@H](C)[C@H](OC(C)=O)[C@@H]1C [RIFAMPIN],MIC,[1],0.9 ng/mL
same,MIC,[2],0.9 ng/mL
same,MIC,[3],0.9 ng/mL
same,MIC,[4],0.9 ng/mL
same,MIC,[5],0.9 ng/mL
same,MIC,[6],0.9 ng/mL
same,MIC,[7],0.9 ng/mL
same,MIC,[8],0.9 ng/mL
same,MIC,[9],0.9 ng/mL
same,MIC,[10],0.9 ng/mL
same,MIC,[11],0.9 ng/mL
same,MIC,[12],0.4 ng/mL
same,MIC,[13],> 256000 ng/mL
same,MIC,[14],0.06 ng/mL
same,MIC,[15],0.06 ng/mL
same,MIC,[16],0.06 ng/mL
same,MIC,[17],0.06 ng/mL
same,MIC,[18],< 2 ng/mL
same,MIC,[19],> 32000 ng/mL
same,MIC,[20],16 ng/mL
same,MIC,[21],< 2 ng/mL
same,MIC,[22],< 2 ng/mL
same,MIC,[23],< 2 ng/mL
same,MIC,[24],> 32000 ng/mL
same,MIC,[25],< 2 ng/mL
same,MIC,[26],> 32000 ng/mL
same,MIC,[27],< 2 ng/mL
same,MIC,[28],< 2 ng/mL
same,MIC,[29],< 2 ng/mL
same,MIC,[30],< 2 ng/mL
same,MIC,[31],< 2 ng/mL
same,MIC,[32],< 2 ng/mL
same,MIC,[33],< 2 ng/mL
same,MIC,[34],< 2 ng/mL
same,MIC,[35],< 2 ng/mL
same,MIC,[36],> 32000 ng/mL
same,MIC,[37],> 32000 ng/mL
same,MIC,[38],> 32000 ng/mL
same,MIC,[39],> 32000 ng/mL
same,MIC,[40],< 2 ng/mL
same,MIC,[41],< 2 ng/mL
same,MIC,[42],< 2 ng/mL
same,MIC,[43],< 2 ng/mL
same,MIC,[44],< 2 ng/mL
same,MIC,[45],0.06 ng/mL
same,MIC,[46],0.9 ng/mL
same,MIC,[47],> 256000 ng/mL
same,MIC,[48],0.9 ng/mL
same,MIC,[49],0.9 ng/mL
same,MIC,[50],0.9 ng/mL
